In ChEMBL document CHEMBL4613272, “Anti-HIV-Active Nucleoside Triphosphate Prodrugs” (J Med Chem, 2020):

Experiments:
[1] = Cytotoxicity against human CEM cells assessed as reduction in cell proliferation; assay type: cell-based; conditions: CEM cells (CCRF-CEM)
Procedure, shortened: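 CC50 is the compound concentration inhibiting CEM CD4+ T-cell proliferation by 50%. Mean ± SD of n=2-3 independent experiments.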

[2] = Half life in pH 7.3 phosphate buffered saline in presence of pig liver esterase by HPLC analysis; assay type: ADME, Sus scrofa
Procedure, shortened: (§1)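 Prodrug diluted from 50 mM DMSO stock through a 6.0 mM intermediate into DMSO/50 mM PBS pH 7.3. Started with pig liver esterase (3 mg/mL solution in PBS) and shaken at 37 °C, 800 rpm. Aliquots quenched in MeOH at intervals, filtered, stored in liquid nitrogen and analysed by RP18 HPLC.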

[3] = system: Human immunodeficiency virus 1; assay: Antiviral activity against HIV1 HE infected in human CEM/0 cells assessed as inhibition of virus-induced giant cell formation measured after 4 to 5 days by microscopic analysis; conditions: Human immunodeficiency virus 1, HE, CCRF-CEM
[4] = Selectivity index, ratio of CC50 for human CEM cells to EC50 for HIV1 HE infected in human CEM/0 cells; conditions: CEM cells (CC50) and HIV1 HE infected CEM/0 cells (EC50)
[5] = system: Human immunodeficiency virus 2; assay: Antiviral activity against HIV2 ROD infected in human CEM/0 cells assessed as inhibition of virus-induced giant cell formation measured after 4 to 5 days by microscopic analysis; conditions: Human immunodeficiency virus 2, ISOLATE ROD, CCRF-CEM
[6] = Prodrug conversion in pH 7.3 phosphate buffered saline assessed as pig liver esterase-mediated d4TTP formation by HPLC analysis; assay type: ADME, Sus scrofa; conditions: in vitro; procedure, shortened: as §1
[7] = system: Human immunodeficiency virus 2; assay: Antiviral activity against HIV2 ROD infected in thymidine kinase-deficient human CEM cells assessed as inhibition of virus-induced giant cell formation measured after 4 to 5 days by microscopic analysis; conditions: Human immunodeficiency virus 2, ISOLATE ROD, CCRF-CEM
[8] = Half life in pH 7.3 phosphate buffered saline by HPLC analysis; assay type: physicochemical
Procedure, shortened: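 Prodrug from 50 mM DMSO-d6 stock diluted to 1.9 mM with water/DMSO-d6. Reaction started by adding phosphate buffer (50 mM stock, pH 7.3). Products followed by analytical RP18 HPLC with TBAA or TEAA buffer/acetonitrile gradient.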

[9] = Half life in human CEM/0 cell extracts by HPLC analysis; assay type: ADME, CCRF-CEM
Procedure, shortened: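 Cell extract prepared from CEM cells grown in RPMI-1640-based medium to ~3·10^6 cells/mL. Cells washed twice in cold PBS, resuspended at 10^8 cells/mL, sonicated, cleared at 10,000 rpm and stored at -80 °C. Prodrug at 6.0 mM hydrolysis solution in DMSO-d6 mixed with water and extract at 37 °C over time. Samples iced, sonicated and centrifuged; supernatant analysed by RP18 HPLC. t1/2 calculated as for chemical hydrolysis.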

Row | SMILES | CC50 [1] | half-life [2] | EC50 [3] | selectivity ratio [4] | EC50 [5] | Drug metabolism [6] | EC50 [7] | half-life [8] | half-life [9]
1 | CCCCCCCCCCCCOC(=O)Oc1ccc(COP(=O)(OCc2ccc(OC(=O)OCCCC)cc2)OP(=O)(O)OP(=O)(O)OC[C@@H]2C=C[C@H](n3cc(C)c(=O)[nH]c3=O)O2)cc1.N.N (some centres not stated) | 54 µM | 16.8 min | 730 nM | 74 | 170 nM | Metabolite_Detected | 1120 nM | 4.46 days | –
2 | CCCCCCCCCOC(=O)Oc1ccc(COP(=O)(OCc2ccc(OC(=O)CCCCCCCCC)cc2)OP(=O)(O)OP(=O)(O)OC[C@@H]2C=C[C@H](n3cc(C)c(=O)[nH]c3=O)O2)cc1.N.N (some centres not stated) | 37 µM | – | 110 nM | 336 | 90 nM | – | 150 nM | 3.38 days | –
3 | CCCCCCCCCCCCCCCCOC(=O)Oc1ccc(COP(=O)(O)OP(=O)(O)OP(=O)(O)OC[C@@H]2C=C[C@H](n3cc(C)c(=O)[nH]c3=O)O2)cc1.N.N.N | 61 µM | – | 500 nM | 122 | 290 nM | – | 1460 nM | > 66.7 days | –
4 | CCCCCCCCCOC(=O)Oc1ccc(COP(=O)(OCc2ccc(OC(=O)CC)cc2)OP(=O)(O)OP(=O)(O)OC[C@@H]2C=C[C@H](n3cc(C)c(=O)[nH]c3=O)O2)cc1.N.N (some centres not stated) | 84 µM | – | 73 nM | 1150 | 40 nM | – | 1760 nM | 1.04 days | –
5 | CCCCCCCCCCCCCCCCOC(=O)Oc1ccc(COP(=O)(OCc2ccc(OC(=O)CCCC)cc2)OP(=O)(O)OP(=O)(O)OC[C@@H]2C=C[C@H](n3cc(C)c(=O)[nH]c3=O)O2)cc1.N.N (some centres not stated) | 21 µM | 96 min | – | 656 | – | Metabolite_Detected | 120 nM | 3.08 days | 222 min
6 | CCCCCCCCCCCCOC(=O)Oc1ccc(COP(=O)(OCc2ccc(OC(=O)CC)cc2)OP(=O)(O)OP(=O)(O)OC[C@@H]2C=C[C@H](n3cc(C)c(=O)[nH]c3=O)O2)cc1.N.N (some centres not stated) | 33 µM | 26.4 min | 61 nM | 541 | 130 nM | Metabolite_Detected | 640 nM | 2.75 days | –
7 | CCCCCCCCCCCCCCCCCCOC(=O)Oc1ccc(COP(=O)(OCc2ccc(OC(=O)CCCC)cc2)OP(=O)(O)OP(=O)(O)OC[C@@H]2C=C[C@H](n3cc(C)c(=O)[nH]c3=O)O2)cc1.N.N (some centres not stated) | 58 µM | – | 55 nM | 1050 | 25 nM | – | 560 nM | 3.08 days | –
8 | CCCCCCCCCCCCOC(=O)Oc1ccc(COP(=O)(OCc2ccc(OC(=O)OCC)cc2)OP(=O)(O)OP(=O)(O)OC[C@@H]2C=C[C@H](n3cc(C)c(=O)[nH]c3=O)O2)cc1.N.N (some centres not stated) | 64 µM | 30.6 min | 570 nM | 112 | 240 nM | Metabolite_Detected | 1750 nM | 3.5 days | 56.4 min
9 | CCCCCCCCCCCCCCCCOC(=O)Oc1ccc(COP(=O)(OCCC#N)OP(=O)(O)OP(=O)(O)OC[C@@H]2C=C[C@H](n3cc(C)c(=O)[nH]c3=O)O2)cc1.N.N (some centres not stated) | 53 µM | – | 530 nM | 100 | 300 nM | – | 3260 nM | 2.33 days | –
10 | CCCCCCCCCCCCOC(=O)Oc1ccc(COP(=O)(OCCC#N)OP(=O)(O)OP(=O)(O)OC[C@@H]2C=C[C@H](n3cc(C)c(=O)[nH]c3=O)O2)cc1.N.N (some centres not stated) | > 100 µM | – | 470 nM | > 212 | 230 nM | – | 2480 nM | 1.25 days | –
11 | CCCCCCCCCCCCCCCCOC(=O)Oc1ccc(COP(=O)(OCc2ccc(OC(=O)CCCCCCCC)cc2)OP(=O)(O)OP(=O)(O)OC[C@@H]2C=C[C@H](n3cc(C)c(=O)[nH]c3=O)O2)cc1.N.N (some centres not stated) | – | 828 min | – | – | – | Metabolite_Detected | – | 3.75 days | 384 min
